Assay results: ChEMBL document CHEMBL4765317, “Novel bacterial topoisomerase inhibitors derived from isomannide” (Eur J Med Chem, 2020)
In brackets after ≈: the same amount, converted by molar mass.

Columns and labels:
[1] = Metabolic stability in human liver microsomes assessed as half life at 10 uM incubated for 5 mins followed by NADPH addition and measured upto 60 mins by LC-MS analysis; type: ADME, Microsome; details: time 65 min
[2] = molecular target: Nav1.5 (late current) (Homo sapiens, UniProt Q14524); test: Inhibition of recombinant human Nav1.5 late expressed in human HEK293 cells at 30 uM in presence of ATXII by automated Qpatch clamp assay relative to control; type: ADME, cell-based; details: HEK293 cells expressing recombinant human Nav1.5
Procedure, shortened: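 Part of an eight-assay CiPA panel run on a QPatch HT automated patch clamp at 3, 30 and 100 µM, in duplicate. The test compound came from a 30 mM DMSO stock. Data were filtered for seal quality, seal drop and current amplitude, and reported as mean percent inhibition.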

[3] = system: Enterococcus faecium; test: Antibacterial activity against Vancomycin-resistant Enterococcus faecium LSI-3340 assessed as reduction in bacterial growth by CLSI based broth microdilution method; type: functional
[4] = system: Streptococcus pneumoniae; test: Antibacterial activity against penicillin-resistant Streptococcus pneumoniae LSI-4246 assessed as reduction in bacterial growth by CLSI based broth microdilution method; type: functional
[5] = molecular target: 5-hydroxytryptamine receptor 2B (Homo sapiens) (UniProt P41595); test: Inhibition of recombinant human full length 5HT2B expressed in CHO-K1 cells at 100 uM incubated for 30 mins by TR-FRET assay relative to control; type: cell-based
Procedure, shortened: (§1)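 Off-target screen against a panel of 44 receptors, enzymes and transporters, run in duplicate at a single 100 µM concentration. Results are given as % inhibition. No concentration-response follow-up was done.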

[6] = system: Staphylococcus aureus; test: Antibacterial activity against methicillin-resistant Staphylococcus aureus DRL-3161 assessed as reduction in bacterial growth by CLSI based broth microdilution method; type: functional
[7] = system: Staphylococcus aureus; test: Antibacterial activity against Staphylococcus aureus 3527 assessed as reduction in bacterial growth by CLSI based broth microdilution method; type: functional
Procedure, shortened: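 Host is a multidrug-resistant MRSA clinical isolate (formerly 1095), the parent of an isogenic D83N gyrase mutant. MIC was read by CLSI broth microdilution and reported in µg/mL.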

[8] = Inhibition of Staphylococcus aureus topoisomerase IV using kDNA as substrate incubated for 30 mins by gel electrophoresis analysis; details: read-out: IC50
[9] = molecular target: Sodium channel protein type 2 subunit alpha (Homo sapiens) (UniProt Q99250); test: Inhibition of recombinant human full length Nav1.2 expressed in CHO-K1 cells at 100 uM by manual patch clamp assay relative to control; type: cell-based; procedure, shortened: as §1
Chain of Sodium channel protein type 2 subunit alpha (Homo sapiens) (Q99250 whole entry, looked up): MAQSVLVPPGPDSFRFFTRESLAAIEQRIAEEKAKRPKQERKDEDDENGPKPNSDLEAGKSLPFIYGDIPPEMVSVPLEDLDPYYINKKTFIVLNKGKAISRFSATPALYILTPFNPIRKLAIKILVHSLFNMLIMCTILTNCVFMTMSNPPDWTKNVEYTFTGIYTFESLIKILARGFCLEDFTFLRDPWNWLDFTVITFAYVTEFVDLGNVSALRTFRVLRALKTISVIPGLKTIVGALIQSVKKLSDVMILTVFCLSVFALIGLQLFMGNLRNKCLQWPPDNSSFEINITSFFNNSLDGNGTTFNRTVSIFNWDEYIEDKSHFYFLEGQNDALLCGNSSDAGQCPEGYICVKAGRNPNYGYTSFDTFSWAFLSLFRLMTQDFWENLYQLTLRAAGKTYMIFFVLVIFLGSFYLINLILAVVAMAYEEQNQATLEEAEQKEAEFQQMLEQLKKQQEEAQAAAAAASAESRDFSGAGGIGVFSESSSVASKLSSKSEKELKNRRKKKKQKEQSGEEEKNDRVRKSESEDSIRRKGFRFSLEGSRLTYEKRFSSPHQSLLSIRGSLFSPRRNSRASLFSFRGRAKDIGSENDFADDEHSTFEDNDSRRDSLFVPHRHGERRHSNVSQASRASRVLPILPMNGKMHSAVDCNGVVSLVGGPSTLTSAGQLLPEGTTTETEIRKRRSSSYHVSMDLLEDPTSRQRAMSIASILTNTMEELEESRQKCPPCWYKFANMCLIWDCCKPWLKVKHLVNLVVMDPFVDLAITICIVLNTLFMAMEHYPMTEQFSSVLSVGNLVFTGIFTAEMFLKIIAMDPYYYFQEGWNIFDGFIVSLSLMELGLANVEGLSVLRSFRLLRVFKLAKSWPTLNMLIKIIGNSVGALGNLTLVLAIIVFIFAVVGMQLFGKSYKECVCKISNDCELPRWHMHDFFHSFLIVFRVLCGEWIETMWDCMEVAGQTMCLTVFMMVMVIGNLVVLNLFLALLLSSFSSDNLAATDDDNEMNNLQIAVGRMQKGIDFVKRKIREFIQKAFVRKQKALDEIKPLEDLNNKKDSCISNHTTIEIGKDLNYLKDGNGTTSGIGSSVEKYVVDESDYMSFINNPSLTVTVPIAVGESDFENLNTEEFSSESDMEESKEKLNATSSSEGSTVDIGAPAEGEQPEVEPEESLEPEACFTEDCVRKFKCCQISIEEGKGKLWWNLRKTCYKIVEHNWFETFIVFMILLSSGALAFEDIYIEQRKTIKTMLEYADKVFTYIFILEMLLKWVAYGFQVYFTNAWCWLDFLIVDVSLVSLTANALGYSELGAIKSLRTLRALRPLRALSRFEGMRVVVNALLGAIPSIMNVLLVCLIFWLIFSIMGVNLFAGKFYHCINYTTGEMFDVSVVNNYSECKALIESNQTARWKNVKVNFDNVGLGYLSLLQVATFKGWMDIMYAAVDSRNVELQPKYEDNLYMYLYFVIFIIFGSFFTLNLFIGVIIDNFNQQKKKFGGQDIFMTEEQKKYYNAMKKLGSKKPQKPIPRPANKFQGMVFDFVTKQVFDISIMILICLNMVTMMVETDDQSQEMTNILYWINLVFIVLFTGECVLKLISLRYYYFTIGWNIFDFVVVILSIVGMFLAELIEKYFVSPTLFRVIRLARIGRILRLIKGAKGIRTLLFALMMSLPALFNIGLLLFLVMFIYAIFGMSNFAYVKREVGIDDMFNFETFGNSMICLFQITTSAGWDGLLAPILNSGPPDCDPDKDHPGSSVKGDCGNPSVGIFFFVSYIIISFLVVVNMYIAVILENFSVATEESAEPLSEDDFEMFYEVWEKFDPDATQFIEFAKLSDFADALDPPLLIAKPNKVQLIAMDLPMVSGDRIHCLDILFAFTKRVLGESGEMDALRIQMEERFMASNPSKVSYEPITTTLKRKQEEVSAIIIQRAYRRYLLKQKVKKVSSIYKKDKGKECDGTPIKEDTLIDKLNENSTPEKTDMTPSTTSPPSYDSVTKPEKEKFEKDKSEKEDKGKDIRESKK

[10] = molecular target: T1, Sodium channel protein type 5 subunit alpha (Homo sapiens, UniProt Q14524); test: Activation of recombinant human Nav1.5 late expressed in human HEK293 cells assessed as activation of late current at 30 uM by automated Qpatch clamp assay relative to control; type: ADME, cell-based; details: hek293, 30 µM
T1 sequence (Q14524 whole entry): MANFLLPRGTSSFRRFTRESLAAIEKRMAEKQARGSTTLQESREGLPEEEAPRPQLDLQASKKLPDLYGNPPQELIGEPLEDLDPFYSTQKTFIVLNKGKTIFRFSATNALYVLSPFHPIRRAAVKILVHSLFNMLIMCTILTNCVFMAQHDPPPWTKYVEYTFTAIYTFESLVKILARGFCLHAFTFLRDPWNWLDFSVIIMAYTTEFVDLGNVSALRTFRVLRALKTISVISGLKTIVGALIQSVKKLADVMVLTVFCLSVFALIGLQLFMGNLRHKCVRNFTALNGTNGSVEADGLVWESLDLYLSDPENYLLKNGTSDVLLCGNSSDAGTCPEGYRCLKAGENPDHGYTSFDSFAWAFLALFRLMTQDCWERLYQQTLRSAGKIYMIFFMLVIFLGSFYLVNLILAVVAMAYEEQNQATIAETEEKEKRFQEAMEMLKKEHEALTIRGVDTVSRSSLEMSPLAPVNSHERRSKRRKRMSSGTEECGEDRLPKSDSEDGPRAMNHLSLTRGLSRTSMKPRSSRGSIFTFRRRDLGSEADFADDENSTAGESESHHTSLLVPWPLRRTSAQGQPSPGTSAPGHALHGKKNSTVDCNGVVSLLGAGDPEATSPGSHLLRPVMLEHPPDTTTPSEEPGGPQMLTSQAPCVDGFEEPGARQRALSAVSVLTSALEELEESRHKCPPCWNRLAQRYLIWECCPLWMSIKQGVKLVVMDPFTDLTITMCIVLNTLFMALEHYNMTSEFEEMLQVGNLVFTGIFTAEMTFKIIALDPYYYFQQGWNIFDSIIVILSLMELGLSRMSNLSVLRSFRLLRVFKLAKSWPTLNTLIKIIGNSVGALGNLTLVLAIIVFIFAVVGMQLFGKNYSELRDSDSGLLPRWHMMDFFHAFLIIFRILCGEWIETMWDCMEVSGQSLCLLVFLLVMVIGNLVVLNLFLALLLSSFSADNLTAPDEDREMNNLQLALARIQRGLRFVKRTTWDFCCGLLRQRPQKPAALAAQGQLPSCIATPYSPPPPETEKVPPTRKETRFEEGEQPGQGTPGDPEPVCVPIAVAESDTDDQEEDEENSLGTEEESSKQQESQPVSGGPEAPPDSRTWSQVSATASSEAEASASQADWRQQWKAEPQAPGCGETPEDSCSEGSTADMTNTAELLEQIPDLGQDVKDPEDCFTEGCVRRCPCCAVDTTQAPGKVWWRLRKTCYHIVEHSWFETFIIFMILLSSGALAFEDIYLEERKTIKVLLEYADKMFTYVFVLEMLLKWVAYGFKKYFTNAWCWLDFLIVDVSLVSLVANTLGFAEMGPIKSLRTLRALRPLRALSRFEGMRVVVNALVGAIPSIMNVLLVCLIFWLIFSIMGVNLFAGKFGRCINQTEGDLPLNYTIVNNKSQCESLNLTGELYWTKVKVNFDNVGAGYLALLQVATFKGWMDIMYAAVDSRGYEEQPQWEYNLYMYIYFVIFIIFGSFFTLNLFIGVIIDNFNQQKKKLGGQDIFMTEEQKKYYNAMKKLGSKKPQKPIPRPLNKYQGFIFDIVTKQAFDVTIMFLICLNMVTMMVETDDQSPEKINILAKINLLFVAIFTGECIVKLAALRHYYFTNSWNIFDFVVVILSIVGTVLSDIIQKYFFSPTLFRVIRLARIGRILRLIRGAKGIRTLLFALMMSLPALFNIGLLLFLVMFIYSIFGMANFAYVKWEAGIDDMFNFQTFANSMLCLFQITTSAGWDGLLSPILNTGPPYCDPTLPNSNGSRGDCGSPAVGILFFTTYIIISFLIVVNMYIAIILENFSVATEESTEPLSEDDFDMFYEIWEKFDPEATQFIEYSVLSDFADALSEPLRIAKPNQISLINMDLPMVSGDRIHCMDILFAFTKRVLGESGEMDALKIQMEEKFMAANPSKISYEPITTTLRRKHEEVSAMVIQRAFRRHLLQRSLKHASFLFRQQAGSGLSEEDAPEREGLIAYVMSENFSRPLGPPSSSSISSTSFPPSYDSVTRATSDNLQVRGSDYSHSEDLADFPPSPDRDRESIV
Procedure, shortened: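 Part of an eight-assay CiPA panel run in duplicate on an automated QPatch HT patch-clamp system at 3, 30 and 100 µM. Test compound came from a 30 mM DMSO stock. Records were filtered for seal quality, seal drop and current amplitude, and mean percent values are reported.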

[11] = system: Staphylococcus aureus; test: Antibacterial activity against cystic fibrosis patient isolate Staphylococcus aureus assessed as reduction in bacterial growth by CLSI based broth microdilution method; type: functional
[12] = molecular target: T1, Sodium channel protein type 5 subunit alpha; test: Activation of recombinant human Nav1.5 late expressed in human HEK293 cells assessed as activation of late current at 100 uM by automated Qpatch clamp assay relative to control; type: ADME, cell-based; details: hek293, 100 µM
Procedure, shortened: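 Part of an eight-assay CiPA cardiac ion channel panel run in duplicate on a QPatch HT automated patch-clamp system. Compound was prepared as a 30 mM DMSO stock and tested at 3, 30 and 100 µM. Recordings were filtered for seal quality, seal drop and current amplitude, and results are reported as mean percent values.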

[13] = molecular target: Voltage-gated inwardly rectifying potassium channel KCNH2 (Homo sapiens, UniProt Q12809); test: Inhibition of human ERG
[14] = Cytotoxicity against human HepaRG assessed as reduction in cell viability at 1 uM incubated for 24 hrs by Cell-Titer Glo assay; type: cell-based; details: HepaRG cells, read-out: INH
Procedure, shortened: (§2)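 ATP-based viability read-out in HepaRG cells over a five-point concentration series (0.01, 0.1, 1, 10, 100 µM). Results are given as % cytotoxicity at each concentration.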

[15] = Cytotoxicity against human HepaRG assessed as reduction in cell viability at 0.1 uM incubated for 24 hrs by Cell-Titer Glo assay; type: cell-based; details: HepaRG cells, read-out: INH; procedure, shortened: as §2
[16] = system: Staphylococcus aureus; test: Antibacterial activity against Fluoroquinolone-resistant Staphylococcus aureus assessed as reduction in bacterial growth by CLSI based broth microdilution method; type: functional
[17] = molecular target: CYP3A4 (Homo sapiens, UniProt P08684); test: Residual activity of human liver microsome CYP3A4 at 0.1 uM in presence of NADPH incubated for 10 to 30 mins by LC-MS-MS analysis; details: human liver microsomes
[18] = molecular target: Sodium-dependent dopamine transporter (Homo sapiens) (UniProt Q01959); test: Inhibition of recombinant human full length Dopamine transporter expressed in CHO-S cells at 100 uM in presence of [125I]-RTI-55 incubated for 180 mins by scintillation counting method relative to control; type: cell-based; procedure, shortened: as §1
[19] = Permeability across apical to basolateral side in human Caco2 cells at 10 uM by LC-MS/MS analysis; type: ADME, cell-based; details: Caco-2, read-out: permeability
[20] = molecular target: CYP1A2 (Homo sapiens, UniProt P05177); test: Inhibition of human liver microsome CYP1A2 at 10 uM in presence of NADPH incubated for 10 to 30 mins by LC-MS-MS analysis; type: ADME; details: human liver microsomes, time 10-30 min
Chain of CYP1A2 (P05177 whole entry): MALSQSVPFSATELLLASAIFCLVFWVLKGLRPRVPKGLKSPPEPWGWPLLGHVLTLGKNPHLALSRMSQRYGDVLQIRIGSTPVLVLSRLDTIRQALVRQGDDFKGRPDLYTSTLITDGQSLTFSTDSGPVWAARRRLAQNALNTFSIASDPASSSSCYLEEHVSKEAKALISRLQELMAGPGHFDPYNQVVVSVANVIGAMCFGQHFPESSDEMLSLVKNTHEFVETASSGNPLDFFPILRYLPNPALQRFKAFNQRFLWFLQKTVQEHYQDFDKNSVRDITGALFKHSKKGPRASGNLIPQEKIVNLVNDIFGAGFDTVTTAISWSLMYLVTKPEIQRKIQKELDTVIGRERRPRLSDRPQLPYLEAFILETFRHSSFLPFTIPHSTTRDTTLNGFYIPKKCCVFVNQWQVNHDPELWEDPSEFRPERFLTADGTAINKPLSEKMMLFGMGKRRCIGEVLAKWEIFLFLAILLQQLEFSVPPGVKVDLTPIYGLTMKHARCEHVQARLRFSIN

[21] = molecular target: Sodium-dependent noradrenaline transporter (Homo sapiens) (UniProt P23975); test: Inhibition of recombinant human full length Norepinephrine transporter expressed in dog MDCK cells at 100 uM in presence of [125I]-RTI-55 incubated for 180 mins by scintillation counting method relative to control; type: cell-based; details: CHO-K1; procedure, shortened: as §1
Chain of Sodium-dependent noradrenaline transporter (Homo sapiens) (P23975 whole entry): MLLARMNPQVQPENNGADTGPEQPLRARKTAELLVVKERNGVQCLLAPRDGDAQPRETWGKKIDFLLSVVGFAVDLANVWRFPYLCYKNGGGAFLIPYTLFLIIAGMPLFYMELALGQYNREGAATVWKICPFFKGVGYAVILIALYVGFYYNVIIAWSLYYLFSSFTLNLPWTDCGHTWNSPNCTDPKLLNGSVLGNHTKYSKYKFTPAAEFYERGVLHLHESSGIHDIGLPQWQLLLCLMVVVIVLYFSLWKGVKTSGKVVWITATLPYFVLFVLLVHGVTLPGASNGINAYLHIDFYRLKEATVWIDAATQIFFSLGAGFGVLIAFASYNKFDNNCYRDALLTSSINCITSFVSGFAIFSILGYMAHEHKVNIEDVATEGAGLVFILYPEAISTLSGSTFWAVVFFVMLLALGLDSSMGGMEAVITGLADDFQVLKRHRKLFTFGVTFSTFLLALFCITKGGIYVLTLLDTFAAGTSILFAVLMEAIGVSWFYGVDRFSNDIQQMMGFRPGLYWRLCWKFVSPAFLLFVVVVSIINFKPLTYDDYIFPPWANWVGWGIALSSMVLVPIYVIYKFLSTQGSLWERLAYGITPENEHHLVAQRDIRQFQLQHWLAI

[22] = molecular target: CYP2B6 (Homo sapiens, UniProt P20813); test: Inhibition of human liver microsome CYP2B6 at 10 uM in presence of NADPH incubated for 10 to 30 mins by LC-MS-MS analysis; type: ADME; details: human liver microsomes, time 10-30 min
[23] = system: Staphylococcus aureus; test: Antibacterial activity against Staphylococcus aureus ATCC 29213 assessed as reduction in bacterial growth by CLSI based broth microdilution method; type: functional
[24] = molecular target: KCNQ1 (Homo sapiens, UniProt P51787); test: Inhibition of recombinant human KCNQ1 expressed in CHO-K1 cells at 3 uM by automated Qpatch clamp assay relative to control; type: ADME, cell-based; details: CHO-K1 cells expressing recombinant human KCNQ1
Procedure, shortened: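 KCNQ1/hminK current recorded in duplicate on an automated QPatch HT at 3, 30 and 100 µM, from a 30 mM DMSO stock. Records were filtered for seal quality, seal drop and current amplitude. Peak outward current was evoked by a step to 60 mV. Block is the test-compound amplitude divided by control, where control is the mean over 15 s at the end of the control period. Chromanol 293B was the positive control.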

[25] = Aqueous solubility of compound at 100 uM incubated for 90 mins by LC-MS/MS analysis; type: physicochemical; details: buffer
Procedure, shortened: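 Kinetic solubility measured in buffered aqueous solution at pH 7.4.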

[26] = system: Streptococcus pneumoniae; test: Antibacterial activity against penicillin-susceptible Streptococcus pneumoniae LSI-4234 assessed as reduction in bacterial growth by CLSI based broth microdilution method; type: functional

SMILES: COc1ccc2ncc(F)c(CC[C@@]3(O)CO[C@@H]4[C@@H](NCc5cc6c(cn5)OCCO6)CO[C@@H]43)c2n1
- half-life at 10 µM [1]: 6 min
- inhibition at 30 µM [2]: 19.1%
- MIC [3]: 0.25 µg/mL (≈ 0.501 µM)
- MIC [4]: ≤ 0.12 µg/mL
- inhibition [5]: 95%
- MIC [6]: 1 µg/mL (≈ 2.01 µM)
- MIC [7]: 2 µg/mL (≈ 4.01 µM)
- IC50 [8]: 7.4 µM
- inhibition [9]: 78%
- Activity [10]: 7.7%
- MIC [11]: 2 µg/mL (≈ 4.01 µM)
- Activity [12]: 17%
- IC50 [13]: 66 µM
- cytotoxicity at 24 h, 1 µM [14]: 9%
- cytotoxicity at 24 h, 0.1 µM [15]: 4%
- MIC90 [16]: 2 µg/mL (≈ 4.01 µM)
- residual activity at 0.1 µM [17]: 97%
- inhibition [18]: 96%
- Papp A→B at 10 µM [19]: 10.8 ×10⁻⁶ cm/s
- inhibition at 10 µM [20]: < 50%
- inhibition [21]: 68%
- inhibition at 10 µM [22]: < 50%
- MIC [23]: 1 µg/mL (≈ 2.01 µM)
- inhibition at 3 µM [24]: -2.9%
- solubility at […], 100 µM [25]: 76.2 µM (≈ 38 µg/mL)
- MIC [26]: ≤ 0.12 µg/mL
